A selection: hits, their analogues and other compounds. The true share with any hit is near 2.4%.
MC4R antagonist: human MC4R antagonism in cAMP assay. MC4R-expressing cells, MTII-stimulated cAMP, LANCE TR-FRET. inhibition, % at 6.5 µM. hit rate 0.48% among 360,000;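 active means inhibition above its plate's cutoff, the mean of tested wells on that plate plus 3 SD, cut at about 29% in these data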;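 further: 0% = Melanotan II alone and 100% = Melanotan II plus saturating MCL0020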
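Assay system: U2OS cells stably expressing human melanocortin 4 receptor (MC4R) / Dosing: 6.5 µM / Timing: compound 30 min, challenge 1 h, detection 1 h / Measured by: Eu-cAMP/anti-cAMP TR-FRET, emission 671 nm / Replicates: singlicate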
NTR1 agonist: agonists of human neurotensin receptor NTR1; P30989; NTR1-U2OS beta-arrestin-GFP spot imaging, agonist mode; activation, % at 20 µM; hit rate 0.17% among 330,000; AID 493036;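 active means activation at or above 40% of the spot to cytoplasm intensity ratio, with at least 20 cells analyzed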;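 further: 0% = DMSO without peptide and 100% = 100 nM NTR1 peptide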
Target sequence (P30989 whole entry, looked up): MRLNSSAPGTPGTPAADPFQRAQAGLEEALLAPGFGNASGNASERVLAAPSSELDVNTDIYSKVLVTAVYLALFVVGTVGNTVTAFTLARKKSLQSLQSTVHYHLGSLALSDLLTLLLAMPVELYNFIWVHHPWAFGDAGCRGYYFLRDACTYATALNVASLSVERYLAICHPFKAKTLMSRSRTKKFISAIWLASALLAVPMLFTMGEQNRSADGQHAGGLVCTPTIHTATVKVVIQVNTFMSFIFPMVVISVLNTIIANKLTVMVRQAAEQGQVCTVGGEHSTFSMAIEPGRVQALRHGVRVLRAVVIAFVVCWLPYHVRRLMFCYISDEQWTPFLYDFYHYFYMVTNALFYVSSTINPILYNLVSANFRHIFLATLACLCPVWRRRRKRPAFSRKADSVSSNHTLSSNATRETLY
Tb MetRS inh: Trypanosoma brucei MetRS inhibition; purified T. brucei MetRS, ATP depletion, Kinase-Glo luminescence; inhibition, % at 11.9 µM; hit rate 0.4% among 360,000; AID 624268;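 active means inhibition above a per-plate cutoff of the control wells' mean inhibition plus 3 SD, cut at about 5.5% in these data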;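 further: 0% = DMSO wells median and 100% = median of wells with control inhibitor compound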
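Material – parasite MetRS enzyme · Medium – HEPES-MgCl2-KCl buffer plus DTT, spermine, BSA, pyrophosphatase · Reagent – ATP, methionine and E. coli bulk tRNA substrates · Times – 15 min enzyme-compound preincubation, 2 h reaction, 10 min detection, 25 °C · Measured by – luminescence of leftover ATP · Evaluation – percent inhibition relative to median high and low control wells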
MC4R barr agon: human MC4R agonism via beta-arrestin; U2OS MC4R beta-arrestin complementation, luminescence; percent of melanotan II response, DMSO zero; activation, % at 8.9 µM; hit rate 0.98% among 360,000;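 active means activation above a per-plate cutoff, the mean activation of sample wells on that plate plus 3 SD, cut at about 8% in these data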
aDG glyco up: alpha-DG glycosylation activation | hit rate 0.22% among 360,000 | Pro5-aDG cells, alpha-DG glycosylation AlphaScreen (IIH6); 0% Pro5, 100% B10-LARGE cell signal | activation, % at 10 µM | AID 624168;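 active means activation of at least 8% versus controls, or a plate z-score of at least 8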;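 further: Pro5 are CHO cells carrying HIG-tagged alpha-DG that lacks glycosylation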
TAG inh: reduces triacylglycerol accumulation in H9c2 cells; Nile Red lipid (TAG) fluorescence; cells loaded with 200 µM oleic acid; inhibition, % at 12.5 µM; hit rate 0.66% among 230,000;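 active means pattern-corrected inhibition of lipid staining of at least 50% with the nuclear-stain viability signal not falling by more than 50%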;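 further: 0% = DMSO wells and 100% = triacsin C control wells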
TAG conf: triacylglycerol accumulation inhibition, confirmation; shares compounds with TAG inh; H9c2 lipid accumulation, Nile Red fluorescence; cells loaded with 200 µM oleic acid; inhibition, % at 12.5 µM; hit rate 71% among 990;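 active means mean inhibition across replicates of 40% or more; inactive means mean inhibition below 40%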;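 further: plate controls were DMSO only wells for no effect and Triacsin C treated wells for full effect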
Numbers without * were called inactive; x = not tested or not shown.

SMILES | MC4R antagonist | NTR1 agonist | Tb MetRS inh | MC4R barr agon | aDG glyco up | TAG inh | TAG conf
CCN(CC)CCNc1nc(-n2nc(C)cc2C)nc2sc3c(c12)CC(C)(C)OC3 | -1 | 0 | 0 | 0 | 2 | 55* | 56*
COc1cccc(Cn2c3ccc(NC(=O)CCc4ccc(F)cc4)cc3c(=O)n2C)c1 | -16 | x | 0 | 0 | 0 | 52* | 69*
O=C(C[C@H]1C[C@H](C(=O)N2CCOCC2)[C@@]2(CCC3CCCC3)c3[nH]c4cc(-c5ccco5)ccc4c3CCN2C1=O)NCC12CC3CC(CC(C3)C1)C2 | -4 | 4 | 0 | 0 | 0 | 62* | 77*
O=c1c(-c2ccccc2)nc2ccccc2n1C(c1ccccc1)c1nc2ccccc2[nH]1 (configuration not stated) | x | x | -1 | x | 0 | x | x
COc1cccc(C(=O)Nc2ccc3c(c2)OC[C@H](C)N(C(=O)C2CCCC2)C[C@@H](C)[C@@H](OC)CN(C)C3=O)c1 | x | x | 0 | x | 0 | x | x
O=C(CSc1nc2ccc(Nc3nc(N4CCOCC4)nc(N4CCOCC4)n3)cc2s1)Nc1ccccc1F | -2 | 6 | 0 | 1 | 0 | 73* | 78*
Cc1cccc(C)c1-n1nnnc1C(c1ccnc2ccccc12)N1CCN(C(=O)OCc2ccccc2)CC1 (configuration not stated) | x | x | 0 | x | 0 | x | x
O=C(Nc1nnc([C@@H]2C[C@H](O)[C@@H](CO)O2)s1)Nc1ccccc1Oc1ccccc1 | 3 | x | 0 | -1 | 0 | 6 | x
Nc1ccc2ccccc2c1N=Nc1ccccc1 | 6 | x | 0 | -4 | -1 | 56* | 53*
C/C=C/c1cccc(-c2nc(C(=O)NC3CCCC3)cc3c2[C@@H](CCO)N(S(=O)C(C)(C)C)C3)c1 (some centres not stated) | x | x | 0 | x | 0 | x | x
O=C(NC1CCCCC1)C(c1ccccc1F)n1c(=O)c(-c2cc3ccccc3[nH]2)nc2ccccc21 (configuration not stated) | x | x | 0 | x | 2 | x | x
CC(C)N1CSC(=S)N(Cc2ccccc2)C1 | 3 | 0 | 0 | 1 | 0 | 69* | 49*
CCCc1cc(C(=O)N/N=C/c2ccc(CC)s2)c2ccccc2n1 | -22 | 1 | 0 | 0 | 0 | 56* | 61*
CC1(C(=O)NCc2cccs2)CCN1CCc1ccccc1 (configuration not stated) | 9 | x | 0 | 1 | 0 | 4 | x
O=C1c2cccc3cccc(c23)C(c2nc3ccccc3[nH]2)N1C1CC1 (configuration not stated) | x | x | -1 | x | 0 | x | x
Cc1ccc(-n2ncc(-c3nnc(SCC(=O)NC4CCCC4)o3)c2N)cc1C | 3 | -1 | 0 | -1 | 0 | 55* | 37
N=C1/C(=C/c2cccn2-c2ccc([N+](=O)[O-])cc2)C(=O)N=C2SC=CN12 | -18 | 3 | 1 | -2 | 0 | x | x
Cc1ccc2cc3cc(C(=O)NCCCN4CCCCCC4)oc3nc2c1 | 0 | 0 | 0 | 0 | 0 | 51* | 29
C=CCC[C@@H](Cc1ccc(F)cc1)C(=O)OC[C@@H](Cc1c[nH]c2ccccc12)NC(=O)[C@H](CC=C)CC(=O)N(CCO)Cc1ccccc1 | 24 | 18 | 0 | -1 | 0 | 57* | 71*
COC(=O)[C@]12CCCCC=C1N(Cc1ccco1)C(=O)[C@H](CC(=O)NCC13CC4CC(CC(C4)C1)C3)C2 | x | x | -1 | x | 0 | x | x
O=C(c1ccc(F)cc1)C1CCN(C(=O)NC2CCCCC2)CC1 | -4 | 0 | 0 | -2 | 0 | 50* | 29
Nc1c(C(=O)Nc2ccccc2)c2nc3ccccc3nc2n1CCCN1CCOCC1 | 15 | 10 | 0 | 3 | 0 | 83* | 86*
O=C(Nc1ccc(F)cc1)Nc1nnc(COc2ccccc2F)s1 | -4 | 6 | 1 | 5 | 1 | -19 | x
Cc1ccc(S(=O)(=O)N(C)C)cc1NC(=O)COC(=O)Cc1ccc(Br)cc1 | 5 | 3 | 0 | -1 | 0 | 3 | x

Assay outcomes deposited in PubChem by several laboratories.
